Laboratory results published in ChEMBL document CHEMBL3102703, “Chemical constituents from Inonotus obliquus and their biological activities” (J Nat Prod, 2014).

Experiments:
[1] = Hepatoprotective activity in rat WB-F344 cells assessed as inhibition of D-galactosamine-induced toxicity at 10 uM preincubated for 1 hr followed by D-galactosamine challenge measured after 24 hrs by MTT assay relative to control; type: functional
In short: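 WB-F344 rat liver cells, compounds at 10 μM, D-galactosamine injury. Read-out is optical density. Survival is given as % of untreated normal cells. Inhibition (%) = [(OD sample − OD control)/(OD normal − OD control)] × 100. Bicyclol at 10 μM is the positive control. Data are means ± SD: n = 3 for samples, n = 6 for normal and control wells.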

[2] = Hepatoprotective activity against D-galactosamine-induced toxicity in rat WB-F344 cells assessed as cell survival at 10 uM preincubated for 1 hr followed by D-galactosamine challenge measured after 24 hrs by MTT assay relative to normal cell; type: functional; details: read-out: Survival
In short: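 WB-F344 cells exposed to D-galactosamine, with test agents at 10 μM and bicyclol at 10 μM as positive control. Readout is optical density (OD). Survival is expressed as % of untreated normal cells. Values are means ± SD, n = 3 (n = 6 for normal and model-control groups).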

KB = experiment: Cytotoxicity against human KB cells after 4 days by MTT assay; type: functional, cell-based; details: 96 h
A549 = experiment: Cytotoxicity against human A549 cells after 4 days by MTT assay; type: functional, cell-based; details: A549, 96 h
[3] = Cytotoxicity against human Bel7402 cells after 4 days by MTT assay; type: functional, cell-based; details: Bel-7402, 96 h
[4] = Inhibition of tyrosine kinase (unknown origin) by ELISA; design: species or system Homo sapiens

Row | SMILES | inhibition at 10 µM [1] [%] | viability at 10 µM [2] [%] | IC50 (KB) [µM] | IC50 (A549) [µM] | IC50 [3] [µM] | IC50 [4] [µM]
1 | CC(C)=C(C)[C@@H]1C[C@H]([C@H]2CC[C@@]3(C)C4=C(CC[C@]23C)[C@@]2(C)CC[C@H](O)C(C)(C)[C@@H]2CC4)C(=O)O1 | 71.9 | 91 | – | – | – | –
2 | CC(C)c1ccc2c(c1)C(=O)C[C@H]1C(C)(C)CCC[C@@]21C(=O)O | 34.4 | 79 | – | – | – | –
3 | CC(C)[C@@H](C)/C=C/[C@@H](C)[C@H]1CC[C@H]2C3=CC[C@H]4C[C@@H](O)CC[C@]4(C)[C@H]3CC[C@]12C | 43.8 | 82 | – | – | – | –
4 | CC(C)=CC[C@@H](O)[C@@H](C)[C@H]1CC[C@@]2(C)C3=C(CC[C@]12C)[C@@]1(C)CC[C@H](O)C(C)(C)[C@@H]1CC3 [INOTODIOL] | 56.3 | 86 | – | – | – | –
5 | CC[C@H](CC[C@@H](C)[C@H]1CC[C@H]2[C@@H]3CCC4=C[C@@H](O)CC[C@]4(C)[C@H]3CC[C@]12C)C(C)C [LAWSARITOL] | 40.6 | 81 | – | – | – | –
6 | CC(C)[C@@H](C)CC[C@@H](C)[C@H]1CC[C@H]2C3=CCC4C[C@@H](O)CC[C@]4(C)[C@H]3CC[C@]12C (stereo partly drawn) | 37.4 | 80 | – | – | – | –
7 | CC(C)=CCC[C@@H](C(=O)O)[C@H]1CC[C@@]2(C)C3=C(CC[C@]12C)[C@@]1(C)CC[C@H](O)C(C)(C)[C@@H]1CC3 [TRAMETENOLIC ACID] | 75 | 92 | – | – | – | –
8 | C=C(C)C(=O)CC(O)[C@@H](C)[C@H]1CC[C@@]2(C)C3=C(CC[C@]12C)[C@@]1(C)CC[C@H](O)C(C)(C)[C@@H]1CC3 (stereo partly drawn) | – | – | 9.9 | > 10 | > 10 | –
9 | CC(C)=CCC(O)[C@@H](C)[C@H]1CC[C@@]2(C)C3=C(C(=O)C[C@]12C)[C@@]1(C)CC[C@H](O)C(C)(C)[C@@H]1CC3 (stereo partly drawn) | 81.2 | 94 | – | – | – | –
10 | O=Cc1ccc(O)c(O)c1 [PROTOCATECHUALDEHYDE] | – | – | > 10 | 3.1 | 3.7 | 7.7
11 | COC(=O)c1cc(OC)c2c(c1-c1c(CO)cc(OC)c3c1OCO3)OCO2 [BICYCLOL] | – | 80 | – | – | – | –
12 | COc1cc(C(=O)O)ccc1O [VANILLIC ACID] | 56.5 | 86 | – | – | – | –
13 | CC(=O)/C=C/c1ccc(O)c(O)c1 | – | – | > 10 | > 10 | 4.7 | –
14 | CC(C)=CCC[C@@H](C)[C@H]1CC[C@@]2(C)C3=C(CC[C@]12C)[C@@]1(C)CC[C@H](O)C(C)(C)[C@@H]1CC3 [LANOSTEROL] | 74.8 | 92 | – | – | – | –
15 | O=c1[nH]cc(F)c(=O)[nH]1 [FLUOROURACIL] | – | – | 8.1 | – | 5.5 | –
